Series [1] concerns the target T1, Quinolone resistance protein NorA (Staphylococcus aureus) (UniProt P0A0J7).
T1 sequence (whole entry): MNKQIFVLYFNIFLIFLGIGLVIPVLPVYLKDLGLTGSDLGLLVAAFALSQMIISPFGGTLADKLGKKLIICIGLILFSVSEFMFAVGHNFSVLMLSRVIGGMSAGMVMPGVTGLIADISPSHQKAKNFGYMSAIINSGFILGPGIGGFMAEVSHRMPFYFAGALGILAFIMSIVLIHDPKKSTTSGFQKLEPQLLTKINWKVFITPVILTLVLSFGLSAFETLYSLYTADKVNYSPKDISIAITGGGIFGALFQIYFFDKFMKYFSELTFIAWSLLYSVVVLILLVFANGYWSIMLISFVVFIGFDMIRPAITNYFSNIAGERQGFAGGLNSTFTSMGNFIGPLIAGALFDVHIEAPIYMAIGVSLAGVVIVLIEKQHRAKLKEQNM
Briefly: Inhibition of NorA in fluoroquinolone-resistant Staphylococcus aureus 1199B assessed as potentiation of 4 ug/ml of ciprofloxacin MIC at 100 ug/ml after 24 hrs by microdilution method. In outline:
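Combination with ciprofloxacin 4 μg/mL (MIC/4) against SA-1199B in MH broth microdilution, 10^6 CFU/mL, 24 h at 37 °C, read at 620 nm and visually. Compounds are first screened at 100 μg/mL; actives are 2-fold serially diluted. MMC4 is the lowest inhibitor concentration giving antibacterial activity with subinhibitory ciprofloxacin. Duplicates.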
A general note: Broth dilution looks for growth in wells or tubes with falling amounts of substance.

For series [2], the system named is Staphylococcus aureus. Briefly: Toxicity in Staphylococcus aureus ATCC 25923 at 100 ug/ml after 24 hrs by microdilution method. Format: organism-based. In short, it runs like this:
(§1)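 Single-point screen at 100 μg/mL of compound alone in MH broth microdilution, 10^6 CFU/mL, 24 h at 37 °C. Growth is read at 620 nm and visually, giving percent growth inhibition. Compounds inhibiting more than 90% then go to MIC determination. Duplicates.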

Series [3] concerns Staphylococcus aureus. The series is described as follows: Toxicity in fluoroquinolone-resistant Staphylococcus aureus 1199B expressing NorA at 100 ug/ml after 24 hrs by microdilution method. Format: organism-based. In short, it runs like this:
as §1

In series [4] the test system is Staphylococcus aureus. Briefly: Toxicity in Staphylococcus aureus ATCC 25923 after 24 hrs by microdilution method. Format: organism-based. In short, it runs like this: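 Mueller–Hinton broth microdilution; inoculum from frozen culture grown 18 h at 37 °C, 10^6 CFU/mL per well. Compounds (10 mg/mL DMSO stock) in 2-fold serial dilutions, highest 128 mg/L, first screened at 100 μg/mL. MIC = complete growth inhibition after 24 h at 37 °C, read at 620 nm and visually; duplicate; ampicillin control.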

Regarding `CC(C)(O)C(C)(C)OB(OC(C)(C)C(C)(C)O)c1ccncc1F`, the Activity in series [1] is more than 128 µg/mL. Moreover, the “growth inhibition (GI)” value in series [2] and in series [3] was less than 90% throughout. For the same compound, in series [4], the MIC result is “>= 64 ug ml-1”.

Consider `Cc1cc(B(OC(C)(C)C(C)(C)O)OC(C)(C)C(C)(C)O)cnc1Cl`, for which the Activity in series [1] was found to be 32 µg/mL. Besides, the “growth inhibition (GI)” value in series [2] and in series [3] was less than 90% each time. Also, in series [4], the MIC entry is “>= 64 ug ml-1”.

Take `CSc1ccc(B(OC(C)(C)C(C)(C)O)OC(C)(C)C(C)(C)O)cn1`: in series [1], the Activity is more than 128 µg/mL. For the same compound, the “growth inhibition (GI)” value in series [2] and in series [3] was less than 90% throughout. The MIC result in series [4] was “>= 64 ug ml-1”.

As to `CC(C)(O)C(C)(C)OB(OC(C)(C)C(C)(C)O)c1ccc(NCc2ccccc2)nc1`, the Activity in series [1] is 128 µg/mL. Besides, the “growth inhibition (GI)” value in series [2] and in series [3] was less than 90% in each case. Further, the MIC result in series [4] was “>= 64 ug ml-1”.

As to `OB(O)c1ccnc(Cl)c1`, the Activity in series [1] was more than 128 µg/mL. Further, the “growth inhibition (GI)” value in series [2] and in series [3] was less than 90% in each case. In addition, the MIC result in series [4] is “>= 64 ug ml-1”.

Take `COc1ncccc1B(OC(C)(C)C(C)(C)O)OC(C)(C)C(C)(C)O`: the Activity in series [1] is more than 128 µg/mL. Moreover, the “growth inhibition (GI)” value in series [2] and in series [3] was less than 90% throughout. In series [4], the MIC entry is listed as “>= 64 ug ml-1”.

In the case of `N#Cc1ncccc1B(O)O`, in series [1], the Activity was more than 128 µg/mL. Besides, the “growth inhibition (GI)” value in series [2] and in series [3] was less than 90% each time. Also, in series [4], the MIC result was “>= 64 ug ml-1”.

On to `OB(O)c1cccnc1OCc1ccccc1`, for which, in series [1], the Activity came out at 32 µg/mL. For the same compound, the “growth inhibition (GI)” value in series [2] and in series [3] was less than 90% each time. For the same compound, in series [4], the MIC entry is recorded as “>= 64 ug ml-1”.

For the compound `CC(C)(O)C(C)(C)OB(OC(C)(C)C(C)(C)O)c1cc(Br)cnc1Cl`, the Activity in series [1] turned out to be 128 µg/mL. Moreover, the “growth inhibition (GI)” value in series [2] and in series [3] was less than 90% each time. The MIC entry in series [4] is recorded as “>= 64 ug ml-1”.

In the case of `CC(C)(O)C(C)(C)OB(OC(C)(C)C(C)(C)O)c1ccnc(Cl)c1`, in series [1], the Activity amounted to 128 µg/mL. The “growth inhibition (GI)” value in series [2] and in series [3] was less than 90% in each case. Further, the MIC result in series [4] is recorded as “>= 64 ug ml-1”.

As for `OB(O)c1ccnc(F)c1`, the Activity in series [1] is more than 128 µg/mL. For the same compound, the “growth inhibition (GI)” value in series [2] and in series [3] was less than 90% throughout. Besides, in series [4], the MIC result is reported as “>= 64 ug ml-1”.

With `OB(O)c1cccnc1Cl`, in series [1], the Activity was more than 128 µg/mL. Also, the “growth inhibition (GI)” value in series [2] and in series [3] was less than 90% in each case. For the same compound, the MIC entry in series [4] is “>= 64 ug ml-1”.

Take `CC1(C)OB(c2cncs2)OC1(C)C`: the Activity in series [1] was more than 128 µg/mL. In addition, the “growth inhibition (GI)” value in series [2] and in series [3] was less than 90% each time. The MIC result in series [4] was “>= 64 ug ml-1”.

Regarding `CC(C)(O)C(C)(C)OB(OC(C)(C)C(C)(C)O)c1ccnc(Cl)c1Cl`, the Activity in series [1] was determined as 32 µg/mL. For the same compound, the “growth inhibition (GI)” value in series [2] and in series [3] was less than 90% each time. Also, the MIC entry in series [4] is given as “>= 64 ug ml-1”.

On to `CCOc1ncccc1B(O)O`, for which the Activity in series [1] was more than 128 µg/mL. Besides, the “growth inhibition (GI)” value in series [2] and in series [3] was less than 90% in each case. In series [4], the MIC result was “>= 64 ug ml-1”.

As to `OB(O)c1cc(Br)cnc1Cl`, in series [1], the Activity was 32 µg/mL. Further, the “growth inhibition (GI)” value in series [2] and in series [3] was less than 90% throughout. Also, in series [4], the MIC entry is recorded as “>= 64 ug ml-1”.

In the case of `F[B-](F)(F)c1cccnc1.[K+]`, the Activity in series [1] is more than 128 µg/mL. The “growth inhibition (GI)” value in series [2] and in series [3] was less than 90% throughout. For the same compound, the MIC result in series [4] is “>= 64 ug ml-1”.

As for `CC(C)(O)C(C)(C)OB(OC(C)(C)C(C)(C)O)c1ccncc1Cl`, in series [1], the Activity is more than 128 µg/mL. For the same compound, the “growth inhibition (GI)” value in series [2] and in series [3] was less than 90% throughout. The MIC entry in series [4] is given as “>= 64 ug ml-1”.

Take `Cc1cc(B(O)O)c(C)s1`: in series [1], the Activity came to 16 µg/mL. For the same compound, the “growth inhibition (GI)” value in series [2] and in series [3] was less than 90% throughout. Moreover, the MIC entry in series [4] is on record as “>= 64 ug ml-1”.

As to `CC(C)(O)C(C)(C)OB(OC(C)(C)C(C)(C)O)c1ccncc1C#N`, the Activity in series [1] is more than 128 µg/mL. The “growth inhibition (GI)” value in series [2] and in series [3] was less than 90% each time. Besides, the MIC entry in series [4] is “>= 64 ug ml-1”.

For `N#Cc1cnccc1B(O)O`, in series [1], the Activity was more than 128 µg/mL. Further, the “growth inhibition (GI)” value in series [2] and in series [3] was less than 90% each time. In addition, in series [4], the MIC entry is listed as “>= 64 ug ml-1”.

With `CC(C)(O)C(C)(C)OB(OC(C)(C)C(C)(C)O)c1cncc(Br)c1`, the Activity in series [1] is more than 128 µg/mL. The “growth inhibition (GI)” value in series [2] and in series [3] was less than 90% each time. Besides, the MIC entry in series [4] is reported as “>= 64 ug ml-1”.

`Cc1cccc(C)c1B(O)O`: the Activity in series [1] is more than 128 µg/mL. Moreover, the “growth inhibition (GI)” value in series [2] and in series [3] was less than 90% each time. For the same compound, the MIC entry in series [4] is reported as “>= 64 ug ml-1”.

Regarding `COc1ncccc1B(O)O`, the Activity in series [1] turned out to be 16 µg/mL. In addition, the “growth inhibition (GI)” value in series [2] and in series [3] was less than 90% in each case. Further, in series [4], the MIC result is “>= 64 ug ml-1”.

Regarding `CC(C)Nc1ccc(B(O)O)cc1`, the Activity in series [1] stood at 64 µg/mL. Further, the “growth inhibition (GI)” value in series [2] and in series [3] was less than 90% in each case. The MIC result in series [4] was “>= 64 ug ml-1”.

In the case of `CC(C)(O)C(C)(C)OB(OC(C)(C)C(C)(C)O)c1ccnc(F)c1Cl`, the Activity in series [1] was found to be 16 µg/mL. Further, the “growth inhibition (GI)” value in series [2] and in series [3] was less than 90% in each case. The MIC entry in series [4] is “>= 64 ug ml-1”.

On to `CC(C)(C)OC(=O)Nc1ncc(B2OC(C)(C)C(C)(C)O2)s1`, for which the Activity in series [1] is more than 128 µg/mL. In addition, the “growth inhibition (GI)” value in series [2] and in series [3] was less than 90% each time. Moreover, the MIC result in series [4] was “>= 64 ug ml-1”.

`CSc1ncccc1B(OC(C)(C)C(C)(C)O)OC(C)(C)C(C)(C)O`: the Activity in series [1] was more than 128 µg/mL. Also, the “growth inhibition (GI)” value in series [2] and in series [3] was less than 90% in each case. Moreover, the MIC entry in series [4] is listed as “>= 64 ug ml-1”.

On to `Cc1cc(B(OC(C)(C)C(C)(C)O)OC(C)(C)C(C)(C)O)ccn1`, for which, in series [1], the Activity is more than 128 µg/mL. Also, the “growth inhibition (GI)” value in series [2] and in series [3] was less than 90% throughout. In addition, the MIC result in series [4] is on record as “>= 64 ug ml-1”.

`OB(O)c1cccnc1Br`: the Activity in series [1] was more than 128 µg/mL. Besides, the “growth inhibition (GI)” value in series [2] and in series [3] was less than 90% each time. Besides, the MIC result in series [4] was “>= 64 ug ml-1”.

With `COC(=O)[C@H]1[C@H]2C[C@@H]3c4[nH]c5cc(OC)ccc5c4CCN3C[C@H]2C[C@@H](OC(=O)c2cc(OC)c(OC)c(OC)c2)[C@@H]1OC` [RESERPINE], the Activity in series [1] was 4 µg/mL. Besides, in series [4], the MIC entry was “>= 64 ug ml-1”.

The values are drawn from ChEMBL document CHEMBL3232989, “First identification of boronic species as novel potential inhibitors of the Staphylococcus aureus NorA efflux pump” (J Med Chem, 2014).
